In ChEMBL document CHEMBL1152697, “Design, synthesis and SAR studies of 4-allyoxyaniline amides as potent 15-lipoxygensae inhibitors” (Bioorg Med Chem, 2009):

Assay: Inhibition of soybean 15-lipoxygenase
Design: species or system Glycine max
Method in brief: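 Soybean 15-lipoxygenase (final 167 U/mL) in 0.1 M borate buffer pH 9, linoleic acid substrate (final 134 μM), 20 ± 1 °C. Compounds added in DMSO (final 1%), DMSO-only controls, inhibitor plus substrate as blank. Absorbance at 234 nm read for 60 s after enzyme addition. Enzyme kept on ice. At least six control tubes and triplicate tubes per inhibitor. IC50 by linear interpolation around 50% activity, mean ± SD.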

Row | Structure (SMILES) | IC50 [µM]
1 | C=CCOc1ccc(NC(=O)C2CC2)cc1 | 6.1
2 | C=CCOc1ccc(OC(=O)c2ccccc2)cc1 | 6.2
3 | C=CCOc1ccc(NC(=O)c2cccc(F)c2)cc1 | 5.6
4 | C=CCOc1ccc(NC(=O)C2CCC2)cc1 | 2.2
5 | C=CCOc1ccc(NC(=O)c2ccc(F)cc2)cc1 | 3.8
6 | C=CCOc1ccc(NC(=O)c2ccc(Cl)cc2)cc1 | 8.8
7 | C=CCOc1ccc(NC(=O)c2ccc(C)cc2)cc1 | 10.1
8 | C=CCc1ccc(OC)cc1 [ESTRAGOLE] | 64.1
9 | C=CCc1ccc(O)c(OC)c1 [EUGENOL] | 38.2
10 | C=CCc1ccc(OC(=O)c2ccccc2)c(OC)c1 [EUGENYL BENZOAT] | 7

Continued by falling IC50, values first:

Row | IC50 [µM] | Structure (SMILES)
11 | 96.1 | C=CCc1ccc(OC)c(OC)c1 [METHYLEUGENOL]
12 | 17 | C=CCOc1ccc(NC(=O)c2cccc(OC)c2)cc1
13 | 13.8 | C=CCOc1ccc(NC(=O)c2ccc(OC)cc2)cc1
14 | 12.9 | C=CCOc1ccc(NC(=O)C(C)C)cc1
15 | 8.1 | C=CCOc1ccc(NC(=O)c2cccc(Cl)c2)cc1
16 | 6.7 | C=CCOc1ccc(NC(=O)c2cccc(C)c2)cc1
17 | 6.7 | C=CCc1ccc(OC(=O)c2ccccc2)cc1
18 | 6.4 | C=CCOc1ccc(NC(=O)C2CCCCC2)cc1
19 | 4.1 | C=CCOc1ccc(NC(=O)C2CCCC2)cc1
20 | 3.3 | C=CCOc1ccc(NC(=O)c2ccccc2)cc1
21 | 0.67 | C=CCOc1ccc(NC(=O)C23CC4CC(CC(C4)C2)C3)cc1
